The results in this text go back to ChEMBL document CHEMBL2413022, “3-Aryl-4-acyloxyethoxyfuran-2(5H)-ones as inhibitors of tyrosyl-tRNA synthetase: synthesis, molecular docking and antibacterial evaluation” (Bioorg Med Chem, 2013).

For one assay, the system named is Candida albicans. In words: Antifungal activity against Candida albicans ATCC 10231 by MTT assay. The assay is classed as functional. In a few lines:
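LB medium; inoculum about 10⁵ cfu/mL with serially diluted compound (medium-only blank), incubated at 28 °C. MTT in PBS (3 mg/mL) added, 4–5 h at room temperature. Dye extracted 8–10 h in 10% SDS with 5% isopropanol and HCl. OD read at 570 nm, control OD 1.0–2.0; MIC50 from absorbance.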

The test system of the next assay is Staphylococcus aureus. In words: Antibacterial activity against Staphylococcus aureus ATCC 25923 by MTT assay. The assay is classed as functional. In a few lines: (§1)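 LB medium; inoculum about 10⁵ cfu/mL added to serially diluted compound (medium-only blank) and incubated at 37 °C. Then MTT in PBS (3 mg/mL) added, 4–5 h at room temperature. Medium removed, dye extracted 8–10 h in 10% SDS with 5% isopropanol and HCl. Read OD 570 nm, control OD kept at 1.0–2.0; MIC50 taken from absorbance.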

The test system of another assay is Escherichia coli. In words: Antibacterial activity against Escherichia coli ATCC 35218 by MTT assay. It counts as functional. The procedure, abridged:
as §1

Assay [1] in a line: Inhibition of Staphylococcus aureus tyrosyl-tRNA synthetase expressed in Escherichia coli using L-[ring-3,5-3H] tyrosine as substrate preincubated for 10 mins by liquid scintillation counting analysis. In a few lines:
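Enzyme purified to about 98% (SDS–PAGE). Aminoacylation at 37 °C, final 100 mM Tris/Cl pH 7.9, 50 mM KCl. TyrRS (0.2 nM) preincubated with a range of inhibitor concentrations for 10 min at room temperature, then pre-warmed mixture added. Aliquots quenched in ice-cold 7% TCA at set intervals, filtered, counted by liquid scintillation.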

A further assay has as its system Pseudomonas aeruginosa. In words: Antibacterial activity against Pseudomonas aeruginosa ATCC 27853 by MTT assay. The assay is classed as functional. The procedure, abridged: as §1

Each structure is given as a SMILES string. ≈ marks a conversion by molar mass, not a printed value.

On to `CCCC(=O)OCCOC1=C(c2ccccc2)C(=O)OC1`, for which the MIC50 in the assay on Candida albicans is 88.7 µg/mL (≈ 306 µM); against Staphylococcus aureus, 41.3 µg/mL (≈ 142 µM); against Escherichia coli, more than 100 µg/mL; against Pseudomonas aeruginosa it was 98.1 µg/mL (≈ 338 µM). Moreover, the IC50 in assay [1] came out at 84.6 µM.

`CCCCCC(=O)OCCOC1=C(c2ccccc2)C(=O)OC1`: the MIC50 against Candida albicans is 21.4 µg/mL (≈ 67.2 µM); against Staphylococcus aureus, 43 µg/mL (≈ 135 µM); with Escherichia coli it was more than 100 µg/mL; in the assay with Pseudomonas aeruginosa it was 60.8 µg/mL (≈ 191 µM). Also, it took 47.8 µM to reach half-maximal inhibition in assay [1] (IC50).

Consider `CCCCCCCC(=O)OCCOC1=C(c2ccccc2)C(=O)OC1`, for which the MIC50 with Candida albicans was more than 100 µg/mL; against Staphylococcus aureus, more than 100 µg/mL; in the assay with Escherichia coli it was 48.8 µg/mL (≈ 141 µM); against Pseudomonas aeruginosa it was 56.8 µg/mL (≈ 164 µM). In assay [1], this molecule displayed an IC50 of 41 µM.

Regarding `O=C1OCC(OCCOC(=O)c2ccccc2)=C1c1ccccc1`, the MIC50 in the assay with Candida albicans was more than 100 µg/mL; in the assay on Staphylococcus aureus, 17.8 µg/mL (≈ 54.9 µM); in the assay on Escherichia coli it was more than 100 µg/mL; against Pseudomonas aeruginosa, 13.4 µg/mL (≈ 41.3 µM). Besides, half-maximal inhibition in assay [1] (IC50) required 12.8 µM.

For the molecule `O=C1OCC(OCCOC(=O)c2cccnc2)=C1c1ccccc1`, the MIC50 against Candida albicans was more than 100 µg/mL; with Staphylococcus aureus it was 22.8 µg/mL (≈ 70.1 µM); against Escherichia coli it was 18.6 µg/mL (≈ 57.2 µM); in the assay on Pseudomonas aeruginosa, 44.8 µg/mL (≈ 138 µM). Also, 26 µM corresponded to half-maximal inhibition in assay [1] (IC50).

`O=C1OCC(OCCOC(=O)c2ccc3ccccc3c2)=C1c1ccccc1`: the MIC50 with Candida albicans is more than 100 µg/mL; in the assay with Staphylococcus aureus, 21.9 µg/mL (≈ 58.5 µM); with Escherichia coli, more than 100 µg/mL; in the assay on Pseudomonas aeruginosa, 18.1 µg/mL (≈ 48.3 µM). Further, in assay [1], the IC50 stood at 17.7 µM.

With `O=C1OCC(OCCOC(=O)c2ccc3cc(O)ccc3c2)=C1c1ccccc1`, the MIC50 is more than 100 µg/mL in the assay with Candida albicans, 16.1 µg/mL (≈ 41.2 µM) with Staphylococcus aureus, more than 100 µg/mL in the assay with Escherichia coli and 15.8 µg/mL (≈ 40.5 µM) with Pseudomonas aeruginosa. In assay [1], this molecule had an IC50 of 16.8 µM.

For `Cc1ccccc1C(=O)OCCOC1=C(c2ccccc2)C(=O)OC1`, the MIC50 in the assay on Candida albicans is more than 100 µg/mL; in the assay with Staphylococcus aureus, more than 100 µg/mL; against Escherichia coli it was 19.3 µg/mL (≈ 57 µM); in the assay with Pseudomonas aeruginosa, 90.2 µg/mL (≈ 267 µM). In assay [1], this molecule showed an IC50 of more than 100 µM.

Take `O=C1OCC(OCCOC(=O)c2ccccc2Cl)=C1c1ccccc1`: the MIC50 with Candida albicans is more than 100 µg/mL; in the assay on Staphylococcus aureus it was 72.9 µg/mL (≈ 203 µM); in the assay on Escherichia coli it was 17.9 µg/mL (≈ 49.9 µM); with Pseudomonas aeruginosa, 52.7 µg/mL (≈ 147 µM). In assay [1], the IC50 was 56.8 µM.

`O=C1OCC(OCCOC(=O)c2ccccc2[N+](=O)[O-])=C1c1ccccc1`: the MIC50 against Candida albicans is more than 100 µg/mL; in the assay with Staphylococcus aureus it was 24.3 µg/mL (≈ 65.8 µM); against Escherichia coli, 17.5 µg/mL (≈ 47.4 µM); in the assay with Pseudomonas aeruginosa, 35.5 µg/mL (≈ 96.1 µM). Further, 18.2 µM corresponded to half-maximal inhibition in assay [1] (IC50).

Regarding `O=C1OCC(OCCOC(=O)c2ccccc2O)=C1c1ccccc1`, the MIC50 in the assay on Candida albicans was more than 100 µg/mL; against Staphylococcus aureus, 24.9 µg/mL (≈ 73.2 µM); against Escherichia coli, 15.7 µg/mL (≈ 46.1 µM); against Pseudomonas aeruginosa it was 47.8 µg/mL (≈ 140 µM). In addition, half-maximal inhibition in assay [1] (IC50) was put at 41.4 µM.

On to `COc1ccccc1C(=O)OCCOC1=C(c2ccccc2)C(=O)OC1`, for which the MIC50 in the assay on Candida albicans is more than 100 µg/mL; against Staphylococcus aureus, more than 100 µg/mL; with Escherichia coli, more than 100 µg/mL; in the assay with Pseudomonas aeruginosa it was 73.6 µg/mL (≈ 208 µM). In assay [1], this molecule returned an IC50 of 64.7 µM.
